Measured values reported in ChEMBL document CHEMBL4190249, “Antiproliferative and apoptotic activities of sequence-specific histone acetyltransferase inhibitors” (Eur J Med Chem, 2017).
Activity calls are given as the source filed them. The calls are words filed in the database; no cut-off is given here.

Legend:
[1] = molecular target: Histone acetyltransferase p300 (Homo sapiens, UniProt Q09472); assay: Inhibition of p300 (unknown origin) using H3 peptide and acetyl-coA as substrate by fluorometric assay
Procedure, shortened: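 Fluorometric HAT kit assay with recombinant p300 core domain as enzyme and acetyl-CoA plus H3 histone peptide as substrates. Effectors were tested at 1 and 5 μM. HeLa nuclear extract served as positive control, and 0.5% DMSO was set as 100% activity.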

dsDNA [2] = assay: Binding affinity to 5'-ACTTATTCCATATAGA-3'/3'-TGAATAAGGTATATCT-5' dsDNA (unknown origin) assessed as change in melting temperature at 2.5 uM by spectrophotometric method; format: nucleic-acid assay
dsDNA [3] = assay: Binding affinity to 5'-ACTTATCCACTATAGA-3'/3'-TGAATAGGTGATATCT-5' dsDNA (unknown origin) assessed as change in melting temperature at 2.5 uM by spectrophotometric method; format: nucleic-acid assay
A549 = assay: Antiproliferative activity against human A549 cells at 0.1 to 10 uM after 96 hrs by WST8 assay; format: functional, cell-based
Procedure, shortened: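 Cells seeded at 5×10^3 per well and grown 24 h at 37°C, 5% CO2. A549 medium was DMEM with 10% FBS and 2 mM L-glutamine. SW620 medium had 10% FBS and 1% penicillin/streptomycin. Medium was then replaced with conjugate at 0.1, 1, 5 or 10 μM for 96 h. WST-8 reagent was added and absorbance read at 450 nm. Results are mean ± SD.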

Sequence of Histone acetyltransferase p300 (Q09472 whole entry, the tested form may be a part): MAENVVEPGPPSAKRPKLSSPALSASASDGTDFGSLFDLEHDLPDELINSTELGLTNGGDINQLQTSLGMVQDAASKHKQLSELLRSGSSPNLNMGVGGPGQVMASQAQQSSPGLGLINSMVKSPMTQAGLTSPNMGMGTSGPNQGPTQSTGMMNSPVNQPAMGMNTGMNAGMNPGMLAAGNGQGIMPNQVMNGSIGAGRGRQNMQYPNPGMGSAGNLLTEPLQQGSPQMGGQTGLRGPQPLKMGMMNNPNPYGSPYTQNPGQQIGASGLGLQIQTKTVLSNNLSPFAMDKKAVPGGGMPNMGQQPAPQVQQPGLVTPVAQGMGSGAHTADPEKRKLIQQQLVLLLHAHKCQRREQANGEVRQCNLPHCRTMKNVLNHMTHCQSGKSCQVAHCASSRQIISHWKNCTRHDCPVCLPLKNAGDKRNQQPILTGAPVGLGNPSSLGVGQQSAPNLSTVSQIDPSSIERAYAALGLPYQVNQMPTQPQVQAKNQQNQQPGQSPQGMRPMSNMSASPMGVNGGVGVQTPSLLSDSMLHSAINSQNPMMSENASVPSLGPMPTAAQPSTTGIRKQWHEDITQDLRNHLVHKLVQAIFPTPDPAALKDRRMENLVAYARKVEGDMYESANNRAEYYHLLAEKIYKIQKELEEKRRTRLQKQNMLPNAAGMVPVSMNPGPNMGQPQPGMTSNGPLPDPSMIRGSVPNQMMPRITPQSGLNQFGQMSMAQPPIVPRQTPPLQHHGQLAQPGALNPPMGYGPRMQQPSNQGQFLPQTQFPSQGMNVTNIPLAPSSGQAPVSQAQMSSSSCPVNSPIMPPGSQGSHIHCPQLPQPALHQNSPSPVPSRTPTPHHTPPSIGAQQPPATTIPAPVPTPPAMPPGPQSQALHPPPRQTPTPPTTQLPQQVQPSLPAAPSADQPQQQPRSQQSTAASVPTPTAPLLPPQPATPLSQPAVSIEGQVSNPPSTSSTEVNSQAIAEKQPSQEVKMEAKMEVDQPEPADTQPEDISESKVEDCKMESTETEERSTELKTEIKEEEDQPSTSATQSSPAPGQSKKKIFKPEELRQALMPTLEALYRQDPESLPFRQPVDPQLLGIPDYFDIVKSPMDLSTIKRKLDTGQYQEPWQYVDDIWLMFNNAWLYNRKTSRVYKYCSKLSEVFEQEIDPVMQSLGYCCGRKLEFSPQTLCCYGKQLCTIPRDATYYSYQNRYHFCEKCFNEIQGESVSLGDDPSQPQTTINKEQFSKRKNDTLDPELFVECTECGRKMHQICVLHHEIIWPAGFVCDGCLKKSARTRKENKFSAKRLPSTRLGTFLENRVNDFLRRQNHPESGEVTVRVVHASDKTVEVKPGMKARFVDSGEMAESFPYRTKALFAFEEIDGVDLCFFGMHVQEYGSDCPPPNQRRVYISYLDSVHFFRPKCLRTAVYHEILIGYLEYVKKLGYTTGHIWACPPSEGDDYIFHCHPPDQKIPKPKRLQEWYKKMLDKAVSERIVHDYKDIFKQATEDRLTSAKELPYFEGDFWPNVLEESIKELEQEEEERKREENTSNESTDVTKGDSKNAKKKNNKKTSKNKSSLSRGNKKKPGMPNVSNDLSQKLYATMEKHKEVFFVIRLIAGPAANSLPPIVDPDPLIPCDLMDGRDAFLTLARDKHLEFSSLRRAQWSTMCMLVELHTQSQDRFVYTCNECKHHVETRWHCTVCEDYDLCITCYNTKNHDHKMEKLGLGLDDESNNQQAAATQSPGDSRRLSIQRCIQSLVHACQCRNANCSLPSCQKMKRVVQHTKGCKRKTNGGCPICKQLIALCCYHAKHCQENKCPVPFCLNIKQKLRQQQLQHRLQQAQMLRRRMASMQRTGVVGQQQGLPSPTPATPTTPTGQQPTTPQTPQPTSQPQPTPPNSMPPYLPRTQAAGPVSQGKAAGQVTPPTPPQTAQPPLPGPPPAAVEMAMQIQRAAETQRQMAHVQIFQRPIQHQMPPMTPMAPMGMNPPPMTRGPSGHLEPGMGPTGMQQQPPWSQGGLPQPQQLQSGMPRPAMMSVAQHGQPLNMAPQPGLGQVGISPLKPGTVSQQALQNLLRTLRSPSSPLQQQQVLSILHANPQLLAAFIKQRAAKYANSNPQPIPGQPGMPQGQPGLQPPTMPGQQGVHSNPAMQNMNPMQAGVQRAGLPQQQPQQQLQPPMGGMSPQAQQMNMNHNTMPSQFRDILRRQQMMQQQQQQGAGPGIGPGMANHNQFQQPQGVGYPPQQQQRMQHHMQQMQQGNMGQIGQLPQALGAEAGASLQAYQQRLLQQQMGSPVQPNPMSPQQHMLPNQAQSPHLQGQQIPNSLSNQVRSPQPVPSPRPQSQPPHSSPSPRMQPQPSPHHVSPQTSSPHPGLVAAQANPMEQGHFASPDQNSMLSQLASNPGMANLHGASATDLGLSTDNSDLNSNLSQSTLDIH

inhibition [1] | ΔTm (dsDNA [2]) [°C] | ΔTm (dsDNA [3]) [°C] | IC50 [1] [µM] | Compound | Activity (A549)
Dose-dependent effect | – | – | – | CCCCCCCCCCCCCCOc1cc(OCCCCCC(=O)NCCC(=O)Nc2cc(C(=O)Nc3cn(C)c(C(=O)Nc4cn(C)c(C(=O)Nc5cc(C(=O)NCCCC(=O)Nc6cc(C(=O)Nc7cc(C(=O)Nc8cc(C(=O)Nc9cc(C(=O)NCCCN(C)C)n(C)c9)n(C)c8)n(C)c7)n(C)c6)n(C)c5)n4)n3)n(C)c2)cc(O)c1C(=O)O | –
– | 18.4 | 12.2 | 3.9 to 4.2 | CC1=NN(c2ccc(C(=O)NCCOCCOCC(=O)NCCOCCOCC(=O)Nc3cc(C(=O)Nc4cn(C)c(C(=O)Nc5cn(C)c(C(=O)Nc6cc(C(=O)NCCCC(=O)Nc7cc(C(=O)Nc8cc(C(=O)Nc9cc(C(=O)Nc%10cc(C(=O)NCCCN(C)C)n(C)c%10)n(C)c9)n(C)c8)n(C)c7)n(C)c6)n5)n4)n(C)c3)cc2)C(=O)/C1=C/c1ccc(-c2cc(C)c(C)cc2[N+](=O)[O-])o1 | Active
– | 16.9 | 11 | 3.9 to 4.2 | CC1=NN(c2ccc(C(=O)NCCC(=O)NCCC(=O)Nc3cc(C(=O)Nc4cn(C)c(C(=O)Nc5cn(C)c(C(=O)Nc6cc(C(=O)NCCCC(=O)Nc7cc(C(=O)Nc8cc(C(=O)Nc9cc(C(=O)Nc%10cc(C(=O)NCCCN(C)C)n(C)c%10)n(C)c9)n(C)c8)n(C)c7)n(C)c6)n5)n4)n(C)c3)cc2)C(=O)/C1=C/c1ccc(-c2cc(C)c(C)cc2[N+](=O)[O-])o1 | Active
Dose-dependent effect | – | – | – | CCCCCCCCCCCCCCOc1cc(OCCCCCC(=O)NCCC(=O)Nc2cc(C(=O)Nc3cn(C)c(C(=O)Nc4cn(C)c(C(=O)Nc5cc(C(=O)NCCCC(=O)Nc6cc(C(=O)Nc7cc(C(=O)Nc8cc(C(=O)Nc9cc(C(=O)O)n(C)c9)n(C)c8)n(C)c7)n(C)c6)n(C)c5)n4)n3)n(C)c2)cc(O)c1C(=O)O | –
